Experimental data from ChEMBL document CHEMBL1144656, “Synthesis and biological evaluation of nitric oxide-releasing derivatives of oleanolic acid as inhibitors of HepG2 cell apoptosis” (2007).
The source made the active and inactive calls. The rule behind the calls is not given here.

What was measured:
HepG2 [1] = assay: Protective effect on anti-Fas induced apoptosis in human HepG2 cells by LDH assay; type: functional
How it was run: (§1)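 HepG2 cells, 10^4/well in triplicate, in phenol-red-free DMEM with 4% FCS and 2 µg/ml cycloheximide. Apoptosis induced with anti-Fas (CH-11 at 50 ng/ml or DX2 at 1.5 µg/ml) with or without test agent, 18 h at 37 °C, 5% CO2. Supernatant LDH activity read at O.D. 490/650. Untreated cells and 1% Triton X-100 served as 0% and 100% cytotoxicity references for % protection. Means of three independent experiments.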

Rattus norvegicus [2] = assay: Inhibition of CCl4-induced liver damage in rat at 128 mg/kg, po; type: functional, organism-based; set-up: dose 128 mg/kg
Homo sapiens [3] = organism: Homo sapiens; assay: Protective effect on anti-Fas induced apoptosis in human Hep3b p53-/- cells 0.1 nM by LDH assay; type: functional, cell-based
HepG2 [4] = assay: Inhibition of anti-Fas induced apoptosis in human HepG2 cells at 0.1 nM by LDH assay; type: functional, cell-based; how it was run: as §1
[5] = Production of nitric oxide by in vitro Griess assay; type: functional
How it was run: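 NO release estimated as nitrite by Griess reaction in vitro: chromophore formed for 10 min at 30 °C, absorbance at 540 nm, reported as ng/ml.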

Rattus norvegicus [6] = assay: Inhibition of CCl4-induced hepatic fibrosis in rat at 128 mg/kg, po; type: functional, organism-based; set-up: dose 128 mg/kg
HepG2 [7] = assay: Inhibition of anti-Fas induced apoptosis in human HepG2 cells at 0.1 uM by LDH assay; type: functional, cell-based; how it was run: as §1
Homo sapiens [8] = organism: Homo sapiens; assay: Protective effect on anti-Fas induced apoptosis in human Hep3b p53-/- cells 0.1 uM by LDH assay; type: functional, cell-based
Homo sapiens [9] = organism: Homo sapiens; assay: Protective effect on anti-Fas induced apoptosis in human Hep3b p53-/- cells 10 nM by LDH assay; type: functional, cell-based
HepG2 [10] = assay: Inhibition of anti-Fas induced apoptosis in human HepG2 cells at 10 nM by LDH assay; type: functional, cell-based; how it was run: as §1
HepG2 [11] = assay: Inhibition of anti-Fas induced apoptosis in human HepG2 cells at 1 nM by LDH assay; type: functional, cell-based; how it was run: as §1
Homo sapiens [12] = organism: Homo sapiens; assay: Protective effect on anti-Fas induced apoptosis in human Hep3b p53-/- cells 1 nM by LDH assay; type: functional, cell-based

SMILES: COc1cc(/C=C/C(=O)OCCCCO[N+](=O)[O-])ccc1OC(=O)CC[C@@H](C)[C@H]1CC[C@H]2[C@H]3C(CC[C@]12C)[C@@]1(C)CC[C@@H](O)C[C@H]1C[C@@H]3O (stereo partly drawn)
- Activity (HepG2 [1]): 33.4%

SMILES: COc1cc(/C=C/C(=O)OCCCO[N+](=O)[O-])ccc1OC(=O)[C@]12CCC(C)(C)C[C@H]1C1=CC[C@@H]3[C@@]4(C)CC[C@H](OC(=O)C(F)(F)F)C(C)(C)[C@@H]4CC[C@@]3(C)[C@]1(C)CC2
- Activity (Rattus norvegicus [2]): Active
- Activity (Homo sapiens [3]): Active
- Activity (HepG2 [4]): Active
- Activity [5]: 12 ng/mL
- Activity (Rattus norvegicus [6]): Active

SMILES: COc1cc(/C=C/C(=O)OCCCCCCO[N+](=O)[O-])ccc1OC(=O)[C@]12CCC(C)(C)C[C@H]1C1=CC[C@@H]3[C@@]4(C)CC[C@H](OC(=O)C(F)(F)F)C(C)(C)[C@@H]4CC[C@@]3(C)[C@]1(C)CC2
- Activity (HepG2 [7]): Active
- Activity (Homo sapiens [8]): Active
- Activity [5]: 21 ng/mL

SMILES: CC1(C)CC[C@]2(C(=O)Oc3ccc(/C=C/C(=O)OCCCO[N+](=O)[O-])cc3)CC[C@]3(C)C(=CC[C@@H]4[C@@]5(C)CC[C@H](OC(=O)C(F)(F)F)C(C)(C)[C@@H]5CC[C@]43C)[C@@H]2C1
- Activity (Homo sapiens [9]): Active
- Activity [5]: 18 ng/mL
- Activity (HepG2 [10]): Active

SMILES: COc1cc(C(=O)OCCCCO[N+](=O)[O-])ccc1OC(=O)[C@]12CCC(C)(C)C[C@H]1C1=CC[C@@H]3[C@@]4(C)CC[C@H](OC(=O)C(F)(F)F)C(C)(C)[C@@H]4CC[C@@]3(C)[C@]1(C)CC2
- Activity [5]: 28 ng/mL

SMILES: COc1cc(/C=C/C(=O)OCCCCO[N+](=O)[O-])ccc1OC(=O)[C@]12CCC(C)(C)C[C@H]1C1=CC[C@@H]3[C@@]4(C)CC[C@H](OC(=O)C(F)(F)F)C(C)(C)[C@@H]4CC[C@@]3(C)[C@]1(C)CC2
- Activity (HepG2 [11]): Active
- Activity (Homo sapiens [12]): Active
- Activity [5]: 12 ng/mL

SMILES: CC1(C)CC[C@]2(C(=O)Oc3ccc(/C=C/C(=O)OCCCCO[N+](=O)[O-])cc3)CC[C@]3(C)C(=CC[C@@H]4[C@@]5(C)CC[C@H](OC(=O)C(F)(F)F)C(C)(C)[C@@H]5CC[C@]43C)[C@@H]2C1
- Activity (Homo sapiens [8]): Active
- Activity [5]: 20 ng/mL
